The source made the active and inactive calls. The rule behind the calls is not given here.
Tests used:
[1] = system: HaCaT; assay: Inhibition of Hh/GLI1-mediated PTCH protein expression in human HaCaT cells expressing T-Rex system after 24 hrs by Western blot; type: cell-based
How it was run: (§1)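 HaCaT cells carrying tetracycline-inducible exogenous GLI1 plated at 2 × 10^6 per 10 cm dish for 12 h at 37 °C, then induced with 1 µg/mL tetracycline for 12 h. Medium removed and compounds added at various concentrations for 24 h. Lysates in Tris/NaCl/deoxycholate/EDTA buffer with protease inhibitor run on 5% and 12.5% SDS-PAGE. Immunoblot for PTCH, BCL-2 and GLI1 with ECL detection.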

[2] = system: PANC-1; assay: Inhibition of Hh/GLI1-mediated PTCH protein expression in human PANC1 cells after 24 hrs by Western blot; type: cell-based
How it was run: (§2)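 PANC1 cells treated with compounds at various concentrations for 24 h. Lysates run on SDS-PAGE, transferred to PVDF and blocked 1 h in TBST with 5% milk. Primary antibodies (PTCH, BCL-2) 1 h at room temperature, secondary 1 h, then ECL detection. Same procedure as for the HaCaT blots.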

[3] = system: DU-145; assay: Cytotoxicity against human DU145 cells after 24 hrs by fluorimetric microculture cytotoxicity assay; type: functional, cell-based; conditions: DU-145, 24 h
How it was run: (§3)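 Cells plated at 1 × 10^4 per well in RPMI + 10% FBS and preincubated 24 h at 37 °C. Medium then replaced with fresh medium containing a range of compound concentrations at 0.05% DMSO. After 24 h exposure, proliferation measured by fluorometric microculture cytotoxicity assay (FMCA). n = 3, SD; IC50 reported.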

[4] = system: PANC-1; assay: Cytotoxicity against human PANC1 cells after 24 hrs by fluorimetric microculture cytotoxicity assay; type: functional, cell-based; conditions: PANC-1, 24 h; how it was run: as §3
[5] = system: PANC-1; assay: Inhibition of Hh/GLI1-mediated Bcl2 protein expression in human PANC1 cells after 24 hrs by Western blot; type: cell-based; how it was run: as §2
[6] = Inhibition of Hh/GLI1-mediated transcription in human HaCaT cells expressing T-Rex system by luciferase reporter gene assay; type: cell-based
How it was run: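 HaCaT-GLI1-Luc cells (exogenous GLI1 under tetracycline control, T-REx) seeded at 2 × 10^5 per well. Compounds added after 12 h tetracycline induction, at 0.05% DMSO. GLI-dependent luciferase activity and cell viability read at the same time. n = 3, SD.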

[7] = Cytotoxicity against mouse C3H10T1/2 cells after 24 hrs by fluorimetric microculture cytotoxicity assay; type: cell-based; conditions: C3H 10T1/2, 24 h; how it was run: as §3
[8] = system: HaCaT; assay: Inhibition of Hh/GLI1-mediated Bcl2 protein expression in human HaCaT cells expressing T-Rex system after 24 hrs by Western blot; type: cell-based; how it was run: as §1
[9] = system: PANC-1; assay: Inhibition of Hh/GLI1-mediated PTCH mRNA expression in human PANC1 cells at 2 and 4 uM after 24 hrs by RT-PCR
[10] = system: PANC-1; assay: Inhibition of Hh/GLI1-mediated PTCH mRNA expression in human PANC1 cells at 4 uM after 24 hrs by RT-PCR; type: cell-based
How it was run: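 Ptch mRNA from treated and untreated PANC1 cells reverse-transcribed with a two-step qRT-PCR kit. Real-time PCR: 50 °C 2 min, 95 °C 2 min, then 40 cycles of 95 °C 15 s and 60 °C 30 s. Compared with an untreated control; cyclopamine included as positive control.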

[11] = system: PANC-1; assay: Inhibition of Hh/GLI1-mediated PTCH mRNA expression in human PANC1 cells at 0.4 uM after 24 hrs by RT-PCR; type: cell-based
How it was run: (§4)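 PANC1 cells treated, with untreated cells as control. Ptch mRNA was reverse transcribed with a two-step qRT-PCR kit and quantified by real-time PCR: 50 °C for 2 min, 95 °C for 2 min, then 40 cycles of 95 °C for 15 s and 60 °C for 30 s. Expression was compared with the untreated control.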

[12] = system: PANC-1; assay: Inhibition of Hh/GLI1-mediated PTCH mRNA expression in human PANC1 cells at 0.2 uM after 24 hrs by RT-PCR; type: cell-based; how it was run: as §4

SMILES | inhibition [1] | inhibition [2] | IC50 [3] [µM] | IC50 [4] [µM] | inhibition [5] | IC50 [6] [µM] | IC50 [7] [µM] | inhibition [8] | inhibition [9] | inhibition [10] | inhibition [11] | inhibition [12]
CC1=C(C)[C@@]2(C)CCCC(C)(C)[C@@H]2CC1 | Dose-dependent effect | Dose-dependent effect | 23.2 | 15.1 | Dose-dependent effect | 13.5 | > 100 | Dose-dependent effect |  |  |  | 
COC(=O)[C@]1(C)CCC[C@]2(C)c3cc4occc4c(C)c3C[C@@H](OC(C)=O)[C@@H]12 [TAEPEENIN D] | Dose-dependent effect | Dose-dependent effect | 3.4 | 3.2 | Dose-dependent effect | 1.6 | > 100 | Dose-dependent effect | Active | Active |  | 
CC1=C2C[C@H]3[C@@H](CC=C4C[C@@H](O)CC[C@@]43C)[C@@H]2CC[C@]12O[C@@H]1C[C@H](C)CN[C@H]1[C@H]2C |  |  |  |  |  |  |  |  |  |  | Active | Active

Source: ChEMBL document CHEMBL1157830, “Terpenoids and a flavonoid glycoside from Acacia pennata leaves as hedgehog/GLI-mediated transcriptional inhibitors” (J Nat Prod, 2010)
